Assay outcomes as filed in PubChem BioAssay.
This is a sample that favours compounds with a hit; in the whole collection about 2.5% have one here.
MBD2 inh – inhibitors of human MBD2 binding to methylated oligonucleotide | AID 686964 | Q9UBB5 | inhibition, % at 4.4 µM | 370,000 tested, 0.31% active | TR-FRET; in the data active means inhibition above about 13%
ABHD5-PLIN5 inh – ABHD5-PLIN5 protein interaction inhibition. 360,000 tested, 0.78% active. Split G. princeps luciferase complementation, luminescence, 4 h. inhibition, % at 4 µM. AID 602281. Q00G26+Q8WTS1;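 active means inhibition above the mean inhibition across every tested compound plus 3 SD, cut at about 22% in these data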;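 further: 0% = DMSO only wells and the 100% control is not disclosed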
Arrestin-AP2 inh – inhibitors of human beta-arrestin and AP2 interaction; 340,000 tested, 0.31% active; inhibition, % at 10 µM; FITC-arrestin peptide / GST-AP2 beads, flow cytometry; AP2 beta2 appendage carries R879A mutation; AID 504490;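 active means inhibition above a set limit, near 3 SD of compounds lacking own fluorescence, cut at about 54% in these data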;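 further: plate controls were DMSO wells for no effect and 5 µM unlabelled arrestin peptide for full effect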
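Material – GST-tagged AP2 beta2-adaptin appendage (R879A) on 4 µm glutathione beads · Probe or stimulus – fluorescein-tagged arrestin peptide at 50 nM final · Timing – 12 min plus 1 h, RT · Detection – bead flow cytometry, FITC channel · Read-out basis – inhibition as reduced fluorescein signal on beads, percent · Medium – PBS plus Tween 20 (0.05%) and BSA (0.1%)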
UHRF1 MBD2 ctr – UHRF1 methyl-DNA binding inhibition; Q96T88; UHRF1 binding to methylated oligo, TR-FRET; inhibition, % at 4.4 µM; 370,000 tested, 0.75% active; AID 687016; in the data active means inhibition above about 21%;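 further: UHRF1 SRA domain binding a hemimethylated CpG hairpin DNA probe; 0% = median of test compound wells and 100% = reference inhibitor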
Rin1 Abl inh – inhibitors of human Rin1-Abl protein interaction | P00519+Q13671 | TR-FRET Rin1/Abl binding, biochemical | inhibition, % at 7.35 µM | 360,000 tested, 0.4% active | AID 588664; in the data active means inhibition above about 5%, passing the limit was not always enough
Target sequence (P00519 whole entry, looked up): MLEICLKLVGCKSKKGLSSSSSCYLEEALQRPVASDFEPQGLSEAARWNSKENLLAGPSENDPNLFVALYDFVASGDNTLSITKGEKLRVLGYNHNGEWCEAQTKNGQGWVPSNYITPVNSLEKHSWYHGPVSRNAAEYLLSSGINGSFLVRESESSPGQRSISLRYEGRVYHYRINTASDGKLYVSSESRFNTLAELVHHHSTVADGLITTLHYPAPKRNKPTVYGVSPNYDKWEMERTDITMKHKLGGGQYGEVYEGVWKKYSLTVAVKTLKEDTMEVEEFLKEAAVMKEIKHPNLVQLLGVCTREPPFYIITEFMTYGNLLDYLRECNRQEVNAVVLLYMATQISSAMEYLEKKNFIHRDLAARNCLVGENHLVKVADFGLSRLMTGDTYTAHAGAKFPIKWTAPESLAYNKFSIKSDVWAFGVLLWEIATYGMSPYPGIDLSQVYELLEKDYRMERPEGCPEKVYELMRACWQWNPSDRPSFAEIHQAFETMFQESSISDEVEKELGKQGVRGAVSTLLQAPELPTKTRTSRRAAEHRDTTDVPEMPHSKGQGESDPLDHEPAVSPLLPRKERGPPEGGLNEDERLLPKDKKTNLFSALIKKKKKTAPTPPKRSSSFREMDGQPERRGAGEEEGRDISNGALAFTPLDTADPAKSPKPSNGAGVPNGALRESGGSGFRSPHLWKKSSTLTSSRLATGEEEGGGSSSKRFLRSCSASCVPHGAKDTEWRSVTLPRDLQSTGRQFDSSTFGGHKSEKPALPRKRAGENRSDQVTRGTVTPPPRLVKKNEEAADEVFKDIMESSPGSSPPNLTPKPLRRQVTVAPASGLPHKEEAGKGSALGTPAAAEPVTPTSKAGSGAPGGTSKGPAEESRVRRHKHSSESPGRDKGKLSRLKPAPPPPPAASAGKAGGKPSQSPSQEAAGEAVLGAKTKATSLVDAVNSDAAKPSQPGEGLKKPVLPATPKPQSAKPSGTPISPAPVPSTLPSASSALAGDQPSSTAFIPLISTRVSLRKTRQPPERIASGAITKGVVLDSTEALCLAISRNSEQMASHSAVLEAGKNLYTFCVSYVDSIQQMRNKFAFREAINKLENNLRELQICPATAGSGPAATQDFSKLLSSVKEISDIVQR
Target sequence (Q13671 whole entry, looked up): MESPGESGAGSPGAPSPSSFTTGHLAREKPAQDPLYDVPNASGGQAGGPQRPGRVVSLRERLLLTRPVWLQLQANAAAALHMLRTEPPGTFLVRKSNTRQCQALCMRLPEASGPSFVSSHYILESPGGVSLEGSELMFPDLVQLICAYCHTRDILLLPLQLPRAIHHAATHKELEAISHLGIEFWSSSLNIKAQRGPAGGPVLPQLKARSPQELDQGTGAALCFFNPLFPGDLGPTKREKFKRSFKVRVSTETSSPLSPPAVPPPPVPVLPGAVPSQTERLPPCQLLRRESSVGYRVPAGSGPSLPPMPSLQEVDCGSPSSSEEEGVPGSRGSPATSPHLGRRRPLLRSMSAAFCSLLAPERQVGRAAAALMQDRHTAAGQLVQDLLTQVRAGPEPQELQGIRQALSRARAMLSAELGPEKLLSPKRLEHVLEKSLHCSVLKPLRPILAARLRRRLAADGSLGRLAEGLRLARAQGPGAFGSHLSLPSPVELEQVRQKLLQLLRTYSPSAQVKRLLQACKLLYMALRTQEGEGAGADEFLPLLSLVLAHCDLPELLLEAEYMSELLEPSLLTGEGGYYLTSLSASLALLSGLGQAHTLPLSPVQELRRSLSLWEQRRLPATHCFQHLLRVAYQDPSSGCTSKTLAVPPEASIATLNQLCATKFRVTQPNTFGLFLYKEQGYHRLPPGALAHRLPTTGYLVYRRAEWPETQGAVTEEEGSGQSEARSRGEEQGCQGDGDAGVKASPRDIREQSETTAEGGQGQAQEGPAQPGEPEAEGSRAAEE
Beta2AR agonist – activates human beta-2 adrenergic receptor causing internalization; response, % (no concentration beside the values); Am2.2-beta2AR cells, FAP receptor internalization, flow cytometry; AID 504454; P07550; 340,000 tested, 0.43% active;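 active means response above a set limit, near 3 SD of response in nonfluorescent compounds, cut at about 42% in these data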
Rin1-Abl confirm – Rin1-Abl interaction inhibition confirmation; shares compounds with Rin1 Abl inh; TR-FRET Rin1-Abl binding, purified proteins; inhibition, % at 7.35 µM; 1,300 tested, 49% active
GFP quencher – quenches GFP fluorescence, counter-screen for Rin1-Abl inhibitors; inhibition, % at 6.75 µM; 1,300 tested, 8.5% active; shares compounds with Rin1 Abl inh; AID 602125; inhibitors/quenchers counterscreen;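 further: ABL1-eGFP fusion protein alone without its partner RIN1-SBP; 0% = protein with vehicle and 100% = wells lacking protein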
GFP quench DR – counter-screen for Rin1-Abl inhibitors: GFP quenchers, dose response; shares compounds with Rin1 Abl inh; GFP fluorescence interference/quenching counterscreen; IC50, µM; 230 tested, under 10 active; AID 602182; call rule not given here;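 further: ABL1-eGFP fusion protein alone without its RIN1 binding partner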
Starred values were filed as active, the others as inactive; . = no result shown. Unless noted, no stated cut-off is given here; in the data, active means inhibition above about 6.5%; inactive means the rest.

SMILES	MBD2 inh	ABHD5-PLIN5 inh	Arrestin-AP2 inh	UHRF1 MBD2 ctr	Rin1 Abl inh	Beta2AR agonist	Rin1-Abl confirm	GFP quencher	others
CCOc1ccc(C(C(=O)NCC2CCCO2)N(C(=O)c2snc(C(N)=O)c2N)c2ccc3c(c2)OCCO3)cc1 (stereo not drawn)	1.8	5.7	-6.6	0.5	16.0*	-20.7	23.1*	-0.1
c1ccc(-c2c[nH]c3ccc(OCCN4CCOCC4)c(-c4ccccc4)c23)cc1	1.6	.	.	1.0	.	.	.	.
CN1C(=O)C(Cl)(Cl)C(=O)c2ccccc21	.	88.1*	1.2	.	18.2*	0.3	11.0*	2.0
CC(=O)OCC1=C(C(=O)O)N2C(=O)C(NC(=O)c3ccc(COc4ccc(Cl)cc4)o3)C2SC1 (stereo not drawn)	6.4	18.1	7.6	-0.2	-0.1	0.7	.	.
C#CCN(CC=C)Cc1ccc(OC)cc1OC	0.6	.	.	0.5	.	.	.	.
CCOC(=O)CCCCCC(=O)Nc1ccc2c(c1)C(=O)N([C@H](C)CO)C[C@@H](C)[C@@H](CN(C)C(=O)CCC(F)(F)F)OCCCC[C@H](C)O2	-6.2	-4.8	.	2.7	50.5*	.	54.6*	-0.3	GFP quench DR=>67.6
COc1ccc2c(c1)CNC2CS(=O)(=O)NCC(C)C (stereo not drawn)	-2.2	.	.	-3.7	.	.	.	.
Cc1cc(=O)oc2c(C)c(OCC(=O)N3CCN(C(=O)C4COc5ccccc5O4)CC3)ccc12 (stereo not drawn)	-8.6	11.1	3.8	-1.8	10.0*	9.9	5.6	-2.4
COc1ccc(C(C(=O)NC2CCCCC2)N(C(=O)c2snc(C(N)=O)c2N)c2ccc(OC)cc2OC)cc1 (stereo not drawn)	4.0	-4.0	25.0	0.3	18.3*	-12.8	14.8*	0.3
COc1ccc(/C=C/C(=O)OCC(=O)NC2CC2)c(OC)c1	-7.8	11.1	-0.4	-2.7	0.5	-12.7	.	.
CN(C)c1cccc(CNC(=O)c2ccc3nc([C@@H]4O[C@H](CO)[C@H](O)[C@H](O)[C@H]4O)[nH]c3c2)c1	0.7	1.6	.	81.0*	13.6*	.	-1.2	-0.6
O=C(C1CCCN1S(=O)(=O)c1cccs1)N1CCc2ccccc2C1 (stereo not drawn)	7.1	.	.	3.8	.	.	.	.
CCN(CC)c1ccc(/C=C/C(=O)c2ccc(Br)cc2)cc1	1.6	-4.3	-25.9	-5.0	-2.1	.	.	.
CN1CCN(c2cc(-c3cc(O)c4ncccc4c3)ccn2)CC1	-6.9	4.5	8.8	-10.1	14.1*	-23.3	17.3*	10.0*
O=C1CCCC(O)=C1N=Nc1ccc2c(c1)OCO2	-25.9	3.4	11.5	-25.1	-12.3	-8.0	.	.
Cc1cccc(NC(=O)C2CCCN(c3nnc(-n4cccc4)s3)C2)c1C (stereo not drawn)	7.1	.	.	1.6	.	.	.	.
CC(=O)c1ccc(OCC(O)CN2CCN(c3ccccn3)CC2)cc1 (stereo not drawn)	4.4	0.0	.	1.4	9.3*	.	-1.2	0.3
CC(C)Cn1c(N)c(C(=O)COC(=O)c2c(F)cccc2F)c(=O)n(C)c1=O	-4.5	-4.3	-22.1	2.9	0.9	11.3	.	.
COc1ccccc1N1CCN(Cc2ccc(O)c3ncccc23)CC1	-7.3	0.6	0.8	-4.8	18.2*	15.1	2.5	1.5
Oc1ccc(/C=N/Nc2cccc(Cl)n2)c(O)c1	-2.0	-9.1	10.6	-3.5	8.1*	-8.7	2.4	0.8
CCOc1ccccc1N(C(=O)c1snc(C(N)=O)c1N)C(C(=O)NCC1CCCO1)c1ccc2ncccc2c1 (stereo not drawn)	0.0	3.7	-1.6	-1.2	21.3*	-24.1	28.5*	-1.0	GFP quench DR=>67.5
C#CCN1CC(N(C)CCOC(=O)c2cc3ccccc3[nH]2)CS1(=O)=O (stereo not drawn)	4.4	.	.	1.6	.	.	.	.
CCCc1cc(N2CCN(c3ccccn3)CC2)n2nc(C)c(-c3ccccc3)c2n1	10.7	5.8	17.4	7.9	8.1*	7.4	0.5	-0.5
CCOC(=O)c1c(C)[nH]c(C(=O)COC(=O)/C=C/c2ccc(O)c(OC)c2)c1C	-7.8	-6.5	-0.2	-4.7	0.8	6.2	.	.
Cc1ccc(-c2nnc(SCC(=O)NN=Cc3c[nH]c4ccccc34)n2-c2ccccc2)cc1	1.0	.	.	1.1	.	.	.	.
SMILES	MBD2 inh	ABHD5-PLIN5 inh	Arrestin-AP2 inh	UHRF1 MBD2 ctr	Rin1 Abl inh	Beta2AR agonist	Rin1-Abl confirm	GFP quencher	others
C[C@H](NS(=O)(=O)c1ccc([N+](=O)[O-])cc1)C(=O)NCCNC(=O)[C@@H](C)NS(=O)(=O)c1ccc([N+](=O)[O-])cc1	2.2	.	.	2.2	.	.	.	.
O=C(Oc1coc(CSc2ncccn2)cc1=O)c1ccc([N+](=O)[O-])cc1	-7.9	.	.	-2.1	.	.	.	.
CSc1nc(-c2ccc(Cl)cc2)nn1S(=O)(=O)c1ccc(Cl)cc1	2.0	-6.3	-5.8	-0.5	-0.5	-12.9	.	.
C[C@H]1[C@@H](N(C)CC2CCCCC2)CC[C@@]23CCCN2C(=O)CCC[C@@H]13	-2.1	.	.	-2.6	.	.	.	.
O=C(CC1SCCNC1=O)Nc1cc(Cl)cc(Cl)c1 (stereo not drawn)	-0.9	5.7	7.4	3.2	11.2*	1.8	17.4*	-0.2	GFP quench DR=>67.5
CC(=O)Nc1ccc(NC(=O)CCCSc2nc3ccccc3[nH]2)cc1	-3.6	5.0	1.6	1.8	1.2	-8.1	.	.
CCOC(=O)C1(C(=O)OCC)Cc2c([nH]c3ccccc23)[C@]2(N1)C(=O)N(C)c1ccc(Br)cc12	-8.4	.	.	-0.4	.	.	.	.
CCOC(=O)C1CCN(C(=O)Nc2ccc(NC(=O)C3CCN(C(=O)OCC)CC3)cc2)CC1	6.7	6.0	35.3	2.2	13.6*	3.1	10.7*	-0.2
CCn1cc(C(=O)N[C@H](C(=O)O)C(C)C)c(=O)c2cc3c(cc21)OCO3	2.7	2.0	-10.9	1.3	-1.7	-0.2	.	.
Cc1cccc(NC(=O)NCc2ccc3c(c2)cc(C)n3C)c1	-1.3	9.7	3.6	-3.8	7.8*	9.8	-19.9	-1.1
C=CCN1C(=O)[C@@H](CC(=O)NCc2cccc(C(F)(F)F)c2)[C@]2(C(=O)OC)CCCCC=C12	-3.2	.	.	-0.4	.	.	.	.
O=C(CCN1C(=O)S/C(=C\c2ccccc2)C1=O)Nc1ccc(S(=O)(=O)Nc2nccs2)cc1	4.5	5.6	15.6	-2.2	3.1	2.4	.	.
COc1ccc(C2c3c(nc[nH]c3=O)Oc3nc[nH]c(=O)c32)cc1	.	-3.5	0.8	.	50.4*	-2.2	63.9*	-1.6	GFP quench DR=>67.5
